This is an account of results in PMC2788794 (Chemistry & biology, 2009).

The test system of assay [1] is platelets. The following applies: cited from earlier work; for inhibition of Fbg binding to platelets: ref Bennett et al., 1988.
Assay [2] concerns αIIbβ3 CHO K1 cells. Description: Cell adhesion inhibition assay with soluble peptides. In kind it is cell-based. Conditions: soluble peptide 1 pM to 100 µM; 0.5% GRGDSC monolayer; 300 µM cRGDFG.
Assay [3] relates to platelets. Conditions: ref Bennett et al., 1988; cited from earlier work.
Assay [4] relates to αIIbβ3 CHO K1 cells. Description: Adhesion of transfected cells to GRGDSC monolayer in presence of inhibitors. The class given is cell-based. The following applies: 0.5% GRGDSC SAM.
Another assay has as its system αIIbβ3. Conditions: platelets; ref Bennett et al., 1988; cited from earlier work.
In another assay the test system is αvβ3. Conditions: ref Haubner et al., 1996; cited from earlier work.
For a further assay, the system named is CHO K1 cells. Description: Block of cell attachment to GRGDSC monolayer by cRGDFG. The class given is cell-based. The following applies: cRGDFG 300 µM; 0.5% GRGDSC SAM. An outline of the steps:
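Untransfected CHO K1 cells (F12K, 10% FBS, 37 °C, 5% CO2) were seeded on 0.5% GRGDSC SAMs, with or without cRGDFG 300 µM. The GRGDSC surface was made by coupling cysteine-terminated peptide (1 mM, 37 °C, 1 h) to a maleimide-presenting monolayer with tri(ethylene glycol) background. Adherent cells were scored by optical microscopy.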

The subject of assay [5] is αIIbβ3 CHO K1 cells. Put plainly: Cell adhesion assay on self-assembled monolayers presenting immobilized peptides. The class given is cell-based. The following applies: Fbg adsorbed on dodecanethiol (hydrophobic) monolayer; 300 µM cRGDFG.

With AGDV, the “inhibition of Fbg binding to activated platelets” value in the assay with platelets [1] (soluble peptide competing with radiolabeled Fbg, ref Plow et al., 1985) is recorded as “failure of an AGDV peptide to inhibit Fbg binding”. Also, the “block of cell attachment by soluble peptide to a monolayer presenting GRGDS” value in the assay with αIIbβ3 CHO K1 cells [2] is on record as “blocked cell attachment”.
As for HHLGGAKQAGDV, the “block of cell attachment by soluble peptide to a monolayer presenting GRGDS” value with αIIbβ3 CHO K1 cells [2] was “blocked cell attachment”.
Consider LGGAKQAGDV, for which the “inhibition of Fbg binding to platelets” value in the assay with platelets [1] is on record as “inhibited Fbg binding to platelets with an affinity comparable to that of RGDS”. The “inhibition of binding of A2A9 to platelets” value in the assay with platelets [3] is “could inhibit the binding of A2A9”.
PAC-1: the “effect on adhesion of αIIbβ3 CHO K1 cells to a monolayer presenting GRGDSC” value in the assay on αIIbβ3 CHO K1 cells [4] (PAC-1 antibody together with cRGDFG 300 µM) is listed as “prevented cell adhesion”.
Take RGDS: in the assay on platelets [1], the “inhibition of Fbg binding to platelets” value was “blocked the binding of both PAC-1 and Fbg to platelets with equal potency”. Moreover, the “inhibition of PAC-1 binding” value with αIIbβ3 is “blocked the binding of both PAC-1 and Fbg to platelets with equal potency”.
Consider cRGDFG (head to tail), for which the “affinity for αvβ3 relative to that for αIIbβ3” value in the assay on αvβ3 was “approximately 1,400 fold”. Further, the “effect on adhesion of αIIbβ3 CHO K1 cells to a monolayer presenting GRGDSC” value with αIIbβ3 CHO K1 cells [4] (cRGDFG 300 µM) was “did not interfere with adhesion”. The “block of attachment of CHO K1 cells to a monolayer presenting GRGDSC” value in the assay on CHO K1 cells is listed as “efficiently block the attachment”.

B1: Fbg: Human fibrinogen, plasma protein, adsorbed to hydrophobic monolayer as positive control (protein)
chain 1: ADSGEGDFLAEGGGVRGPRVVERHQSACKDSDWPFCSDEDWNYKCPSGCRMKGLIDEVNQDFTNRINKLKNSLFEYQKNNKDSHSLTTNIMEILRGDFSSANNRDNTYNRVSEDLRSRIEVLKRKVIEKVQHIQLLQKNVRAQLVDMKRLEVDIDIKIRSCRGSCSRALAREVDLKDYEDQQKQLEQVIAKDLLPSRDRQHLPLIKMKPVPDLVPGNFKSQLQKVPPEWKALTDMPQMRMELERPGGNEITRGGSTSYGTGSETESPRNPSSAGSWNSGSSGPGSTGNRNPGSSGTGGTATWKPGSSGPGSTGSWNSGSSGTGSTGNQNPGSPRPGSTGTWNPGSSERGSAGHWTSESSVSGSTGQWHSESGSFRPDSPGSGNARPNNPDWGTFEEVSGNVSPGTRREYHTEKLVTSKGDKELRTGKEKVTSGSTTTTRRSCSKTVTKTVIGPDGHKEVTKEVVTSEDGSDCPEAMDLGTLSGIGTLDGFRHRHPDEAAFFDTASTGKTFPGFFSPMLGEFVSETESRGSESGIFTNTKESSSHHPGIAEFPSRGKSSSYSKQFTSSTSYNRGDSTFESKSYKMADEAGSEADHEGTHSTKRGHAKSRPVRGIHTSPLGKPSLSP
chain 2: QGVNDNEEGFFSARGHRPLDKKREEAPSLRPAPPPISGGGYRARPAKAAATQKKVERKAPDAGGCLHADPDLGVLCPTGCQLQEALLQQERPIRNSVDELNNNVEAVSQTSSSSFQYMYLLKDLWQKRQKQVKDNENVVNEYSSELEKHQLYIDETVNSNIPTNLRVLRSILENLRSKIQKLESDVSAQMEYCRTPCTVSCNIPVVSGKECEEIIRKGGETSEMYLIQPDSSVKPYRVYCDMNTENGGWTVIQNRQDGSVDFGRKWDPYKQGFGNVATNTDGKNYCGLPGEYWLGNDKISQLTRMGPTELLIEMEDWKGDKVKAHYGGFTVQNEANKYQISVNKYRGTAGNALMDGASQLMGENRTMTIHNGMFFSTYDRDNDGWLTSDPRKQCSKEDGGGWWYNRCHAANPNGRYYWGGQYTWDMAKHGTDDGVVWMNWKGSWYSMRKMSMKIRPFFPQQ
chain 3: YVATRDNCCILDERFGSYCPTTCGIADFLSTYQTKVDKDLQSLEDILHQVENKTSEVKQLIKAIQLTYNPDESSKPNMIDAATLKSRKMLEEIMKYEASILTHDSSIRYLQEIYNSNNQKIVNLKEKVAQLEAQCQEPCKDTVQIHDITGKDCQDIANKGAKQSGLYFIKPLKANQQFLVYCEIDGSGNGWTVFQKRLDGSVDFKKNWIQYKEGFGHLSPTGTTEFWLGNEKIHLISTQSAIPYALRVELEDWNGRTSTADYAMFKVGPEADKYRLTYAYFAGGDAGDAFDGFDFGDDPSDKFFTSHNGMQFSTWDNDNDKFEGNCAEQDGSGWWMNKCHAGHLNGVYYQGGTYSKASTPNGYDNGIIWATWKTRWYSMKKTTMKIIPFNRLTIGEGQQHHLGGAKQAGDV
On to B1, for which the “adhesion and spreading of αIIbβ3 CHO cells on adsorbed Fbg (positive control)” value with αIIbβ3 CHO K1 cells [5] is “adhered and spread”.
